Data taken from ChEMBL document CHEMBL1122376, “Pyrazolo[3,4-d]pyrimidine ribonucleosides as anticoccidials. 3. Synthesis and activity of some nucleosides of 4-[(arylalkenyl)thio]pyrazolo[3,4-d]pyrimidines” (1983).
In brackets after ≈: the same amount, converted by molar mass.

How the values were obtained:
Type in all cases: functional
Eimeria tenella [1] = test: In vivo anti-coccidial activity expressed as number of the chicks cleared of Eimeria tenella lesions out of a group of five, at 25 ppm in the diet.
Outline: (§1)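 Week-old chicks, given compound in the diet. E. tenella (Weybridge strain) infection given together with E. acervulina (Ongar strain).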

Eimeria tenella [2] = test: In vivo anti-coccidial activity expressed as number of the chicks cleared of Eimeria tenella lesions out of a group of five, at 50 ppm in the diet.; outline: as §1
Eimeria tenella [3] = test: In vivo anti-coccidial activity expressed as number of the chicks cleared of Eimeria tenella lesions out of a group of five, at 200 ppm in the diet.; outline: as §1
Eimeria tenella [4] = test: In vitro inhibitory activity against Eimeria tenella in embryonic chick liver cells.
Outline: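 E. tenella, Weybridge strain, grown in vitro in embryonic chick liver cells.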

Eimeria tenella [5] = test: In vivo anti-coccidial activity expressed as number of the chicks cleared of Eimeria tenella lesions out of a group of five, at 400 ppm in the diet.; outline: as §1
Eimeria tenella [6] = test: In vivo anti-coccidial activity expressed as number of the chicks cleared of Eimeria tenella lesions out of a group of five, at 100 ppm in the diet.; outline: as §1
Eimeria tenella [7] = test: In vivo anti-coccidial activity expressed as number of the chicks cleared of Eimeria tenella lesions out of a group of five, at 300 ppm in the diet.; outline: as §1
Eimeria tenella [8] = test: In vivo anti-coccidial activity expressed as number of the chicks cleared of Eimeria tenella lesions out of a group of five, at 200 ppm in the diet;one chick out of 5 died and contained lesions due to the parasite.
Eimeria tenella [9] = test: In vivo anti-coccidial activity expressed as number of the chicks cleared of Eimeria tenella lesions out of a group of five, at 25 ppm in the diet;At 12.5 ppm, no chicks were cleared.; outline: as §1
Eimeria tenella [10] = test: In vivo anti-coccidial activity expressed as number of the chicks cleared of Eimeria tenella lesions out of a group of five, at 12.5 ppm in the diet.; outline: as §1
Eimeria tenella [11] = test: In vivo anti-coccidial activity expressed as number of the chicks cleared of Eimeria tenella lesions out of a group of five, at 25 ppm in the diet;At 12.5 p.p.m. no chicks were cleared.; outline: as §1
Eimeria tenella [12] = test: In vivo anti-coccidial activity expressed as number of the chicks cleared of Eimeria tenella lesions out of a group of five, at 200 ppm in the diet;one chick out of a group of 5 died and contained lesions due to the parasite.

SMILES: CC(=O)OC[C@H]1O[C@@H](n2ncc3c(SC/C=C/c4ccccc4)ncnc32)[C@H](OC(C)=O)[C@@H]1OC(C)=O
- Activity (Eimeria tenella [1]): 1
- Activity (Eimeria tenella [2]): 5
- Activity (Eimeria tenella [3]): 5
- MIC (Eimeria tenella [4]): 1.25 µg/mL (≈ 2.37 µM)

SMILES: OC[C@H]1OC(n2ncc3c(SC/C=C/c4ccc(Cl)c(Cl)c4)ncnc32)[C@H](O)[C@@H]1O (stereo partly drawn)
- Activity (Eimeria tenella [3]): 2
- MIC (Eimeria tenella [4]): 0.31 µg/mL (≈ 0.66 µM)

SMILES: OC[C@H]1OC(n2ncc3c(SC/C=C/c4cccc(O)c4)ncnc32)[C@H](O)[C@@H]1O (stereo partly drawn)
- Activity (Eimeria tenella [5]): 0
- MIC (Eimeria tenella [4]): 20 µg/mL (≈ 48 µM)

SMILES: C/C=C/CSc1ncnc2c1cnn2C1O[C@H](CO)[C@@H](O)[C@H]1O (stereo partly drawn)
- Activity (Eimeria tenella [1]): 0
- Activity (Eimeria tenella [2]): 0
- Activity (Eimeria tenella [6]): 4
- Activity (Eimeria tenella [3]): 5
- MIC (Eimeria tenella [4]): 0.019 µg/mL (≈ 0.0561 µM)

SMILES: OC[C@H]1OC(n2ncc3c(S)ncnc32)[C@H](O)[C@@H]1O (stereo partly drawn)
- Activity (Eimeria tenella [3]): 2
- MIC (Eimeria tenella [4]): 0.31 µg/mL (≈ 1.09 µM)

SMILES: COc1ccccc1/C=C/CSc1ncnc2c1cnn2C1O[C@H](CO)[C@@H](O)[C@H]1O (stereo partly drawn)
- Activity (Eimeria tenella [7]): 1
- MIC (Eimeria tenella [4]): 1.25 µg/mL (≈ 2.9 µM)

SMILES: OC[C@H]1OC(n2ncc3c(SC/C=C/c4cccc(C(F)(F)F)c4)ncnc32)[C@H](O)[C@@H]1O (stereo partly drawn)
- Activity (Eimeria tenella [8]): 1
- MIC (Eimeria tenella [4]): 5 µg/mL (≈ 10.7 µM)

SMILES: COc1cc(/C=C/CSc2ncnc3c2cnn3C2O[C@H](CO)[C@@H](O)[C@H]2O)cc(OC)c1OC (stereo partly drawn)
- Activity (Eimeria tenella [5]): 5
- Activity (Eimeria tenella [6]): 2
- Activity (Eimeria tenella [3]): 5
- MIC (Eimeria tenella [4]): 0.31 µg/mL (≈ 0.632 µM)

SMILES: C=CCSc1ncnc2c1cnn2C1O[C@H](CO)[C@@H](O)[C@H]1O (stereo partly drawn)
- Activity (Eimeria tenella [1]): 1
- Activity (Eimeria tenella [2]): 2
- Activity (Eimeria tenella [6]): 5
- Activity (Eimeria tenella [3]): 5
- MIC (Eimeria tenella [4]): 0.019 µg/mL (≈ 0.0586 µM)

SMILES: OC[C@H]1OC(n2ncc3c(SC/C=C/C=C/c4ccccc4)ncnc32)[C@H](O)[C@@H]1O (stereo partly drawn)
- Activity (Eimeria tenella [1]): 1
- Activity (Eimeria tenella [2]): 5
- Activity (Eimeria tenella [3]): 5
- MIC (Eimeria tenella [4]): 0.019 µg/mL (≈ 0.0445 µM)

SMILES: OC[C@H]1OC(n2ncc3c(SC/C=C\c4ccccc4)ncnc32)[C@H](O)[C@@H]1O (stereo partly drawn)
- Activity (Eimeria tenella [9]): 0
- Activity (Eimeria tenella [2]): 0
- Activity (Eimeria tenella [6]): 0
- MIC (Eimeria tenella [4]): > 20 µg/mL

SMILES: O=P(O)(O)OC[C@H]1OC(n2ncc3c(SC/C=C/c4ccccc4)ncnc32)[C@H](O)[C@@H]1O (stereo partly drawn)
- Activity (Eimeria tenella [1]): 5
- Activity (Eimeria tenella [2]): 5
- Activity (Eimeria tenella [6]): 5
- Activity (Eimeria tenella [10]): 0
- Activity (Eimeria tenella [3]): 5
- MIC (Eimeria tenella [4]): 0.012 µg/mL (≈ 0.025 µM)

SMILES: COc1ccc(/C=C/CSc2ncnc3c2cnn3C2O[C@H](CO)[C@@H](O)[C@H]2O)cc1 (stereo partly drawn)
- Activity (Eimeria tenella [7]): 2
- MIC (Eimeria tenella [4]): 1.25 µg/mL (≈ 2.9 µM)

SMILES: OC[C@H]1OC(n2ncc3c(SCC#Cc4ccccc4)ncnc32)[C@H](O)[C@@H]1O (stereo partly drawn)
- Activity (Eimeria tenella [1]): 1
- Activity (Eimeria tenella [2]): 0
- Activity (Eimeria tenella [6]): 2
- Activity (Eimeria tenella [3]): 5
- MIC (Eimeria tenella [4]): 0.019 µg/mL (≈ 0.0477 µM)

SMILES: OC[C@H]1OC(n2ncc3c(SC/C=C/c4ccc(Cl)cc4)ncnc32)[C@H](O)[C@@H]1O (stereo partly drawn)
- Activity (Eimeria tenella [1]): 0
- Activity (Eimeria tenella [2]): 0
- Activity (Eimeria tenella [6]): 5
- Activity (Eimeria tenella [3]): 5
- MIC (Eimeria tenella [4]): 0.31 µg/mL (≈ 0.713 µM)

SMILES: OC[C@H]1OC(n2ncc3c(SC/C=C/c4ccccc4)ncnc32)[C@H](O)[C@@H]1O (stereo partly drawn)
- Activity (Eimeria tenella [11]): 5
- Activity (Eimeria tenella [2]): 5
- Activity (Eimeria tenella [6]): 5
- Activity (Eimeria tenella [3]): 5
- MIC (Eimeria tenella [4]): 0.078 µg/mL (≈ 0.195 µM)

SMILES: OC[C@H]1OC(n2ncc3c(SC/C=C/c4cccc(Br)c4)ncnc32)[C@H](O)[C@@H]1O (stereo partly drawn)
- Activity (Eimeria tenella [1]): 1
- Activity (Eimeria tenella [2]): 4
- Activity (Eimeria tenella [6]): 5
- Activity (Eimeria tenella [3]): 5
- MIC (Eimeria tenella [4]): 5 µg/mL (≈ 10.4 µM)

SMILES: Cc1ccc(/C=C/CSc2ncnc3c2cnn3C2O[C@H](CO)[C@@H](O)[C@H]2O)cc1 (stereo partly drawn)
- Activity (Eimeria tenella [12]): 0
- MIC (Eimeria tenella [4]): 5 µg/mL (≈ 12.1 µM)

SMILES: OC[C@H]1OC(n2ncc3c(SC/C=C/c4ccc(OCc5ccccc5)cc4)ncnc32)[C@H](O)[C@@H]1O (stereo partly drawn)
- Activity (Eimeria tenella [1]): 1
- Activity (Eimeria tenella [2]): 0
- Activity (Eimeria tenella [6]): 2
- Activity (Eimeria tenella [3]): 5
- MIC (Eimeria tenella [4]): 1.25 µg/mL (≈ 2.47 µM)

SMILES: OC[C@H]1OC(n2ncc3c(SC/C=C/c4ccc(Cl)cc4Cl)ncnc32)[C@H](O)[C@@H]1O (stereo partly drawn)
- Activity (Eimeria tenella [3]): 2
- MIC (Eimeria tenella [4]): 1.25 µg/mL (≈ 2.66 µM)
